Key:
MS2 coat protein [1] = assay: apparent Kd, MS2 coat protein; higher = weaker binding; RNA-MaP array; theophylline 2 mM where present
Summary of the method: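 Stalled E. coli RNA polymerase transcribed the designs on Illumina sequencing-chip clusters. SNAP-549-labelled MS2 coat protein was titrated from 0.7 or 1.5 nM, doubling to 3 µM, without and then with constant ligand, in 100 mM Tris-HCl pH 7.5, 80 mM KCl, 4 mM MgCl2, BSA, DTT, yeast tRNA and Tween-20. Per-cluster binding curves were fitted to green signal normalised to red-channel RNA signal and control-cluster median Fmax. The apparent Kd is the median of the filtered fits.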

MS2 coat protein [2] = assay: apparent Kd, MS2 coat protein; higher = weaker binding; RNA-MaP array
Summary of the method: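 Designed RNAs were produced on an Illumina sequencing chip by transcription of sequenced DNA templates. Binding to fluorescently labeled MS2 coat protein (1.5 nM to 3 μM) was measured at room temperature with or without input ligand. The apparent Kd is the median of per-cluster binding-curve fits. Designs were excluded when measured on fewer than 10 clusters.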

[3] = designed as: OFF switch for theophylline, no ligand
[4] = ligand present: theophylline, designed as: OFF switch for theophylline
[5] = designed as: OFF switch for tryptophan, no ligand
[6] = ligand present: tryptophan, designed as: OFF switch for tryptophan
[7] = designed as: OFF switch for flavin mononucleotide, no ligand
[8] = ligand present: flavin mononucleotide, designed as: OFF switch for flavin mononucleotide
[9] = designed as: ON switch for flavin mononucleotide, no ligand
[10] = ligand present: flavin mononucleotide, designed as: ON switch for flavin mononucleotide

Row | Sequence | apparent Kd (MS2 coat protein [2]; [7]) [nM] | apparent Kd (MS2 coat protein [2]; [8]) [nM] | also measured
1 | UUUUUUAUUAUGGCGUAUCGGAAAACCGAUACCAGUACAGAAAUGUACCCUUGGCAGCGGCGUUUUACAUGAGGAUCACCCAUGU |  |  | apparent Kd (MS2 coat protein [1]; [3]): 13.9 nM; apparent Kd (MS2 coat protein [1]; [4]): 20.1 nM
2 | UGACAUUGCUCAGAUACCAGACAUGAGGAUCACCCAUGUACCAAGAAAACGUACAAUAAUGUCCCUUGGCAGCUGAGCAAUGUCU |  |  | apparent Kd (MS2 coat protein [1]; [3]): 101 nM; apparent Kd (MS2 coat protein [1]; [4]): 549 nM
3 | UCGUGUGUUUCGGAUACCAGUGUGGUCGAUACAUGAGGAUCACCCAUGUUAGAGGAGGUACACCCUUGGCAGCCGGCUGUUGCGG |  |  | apparent Kd (MS2 coat protein [1]; designed as: ON switch for theophylline, no ligand): 108 nM; apparent Kd (MS2 coat protein [1]; ligand present: theophylline, designed as: ON switch for theophylline): 51.1 nM
4 | AAAUAAAUAACUGAUACCAGUGUACUGACAUGAGGAUCACCCAUGUUGGGUUUUGUUGUACACCCUUGGCAGCAGAAAUAUAAAA |  |  | apparent Kd (MS2 coat protein [1]; [3]): 35.3 nM; apparent Kd (MS2 coat protein [1]; [4]): 73 nM
5 | CUCUUGGCCGCAGUACGUUUAUAGACCUAUCGAGGACCGGUACGGCCGCCACUCGGUUAGUCACAUGAGGAUCACCCAUGUGUCC |  |  | apparent Kd (MS2 coat protein [2]; [5]): 17.7 nM; apparent Kd (MS2 coat protein [2]; [6]): 29.9 nM
6 | UUCUUUGACGAGAAGGUCUCAACAUGAGGAUCACCCAUGUGAAUUAAUGGAACCAGGCCUGUUUAGAAGGAUAUCGCGGGAGUU | 10.9 | 13.8 | 
7 | GCCCUGUGACUAGGAUAUGCCGGGAAACACAUCGCAGAAGGAGUCCACUCAUGUCGACAUGAGGAUCACCCAUGUACCAGGGUU | 40.6 | 29.9 | 
8 | CGACAUAACCGAGGAUAUCGCUGACGUAAGCACAUGAGGAUCACCCAUGUGAGUGAGAGUGAGUACGAGAAGGCGGAAUUAAGG |  |  | apparent Kd (MS2 coat protein [2]; [9]): 53.3 nM; apparent Kd (MS2 coat protein [2]; [10]): 16.5 nM
9 | ACAAGGAGUCAAGGAUAUGAUAGAAGUUACACAUGAGGAUCACCCAUGUUUCUCCGGUGUCAGAAUCAGAAGGUGAGUAUGCAU | 85.2 | 74.7 | 
10 | CCUCGGCCAUCAGGAUAUCAUUCUCCGAUGCGGAACAUGAGGAUCACCCAUGUUGGGUACCCGUGUGAGAAGGGAUGCGUACGG | 74.3 | 62.2 | 
11 | ACUUCAGAUACAGGAUAUAGCGUAACAUGAGGAUCACCCAUGUCUUGAUGCCUCUGUCGCGACGACUAGAAGGGUAAGCUUUGA | 91.6 | 86.7 | 
12 | AAUACACAUGAGGAUCACCCAUGUAAGGAUAUCAAGCAUCAAACAUUAGAGUGAGGAGUGAGAAGGUACAUCAC | 20.1 | 16.3 | 
13 | AGGAGGCAUAAGAAGGGUACAUGUAUUGGGUGUACAGGAUAUUACAGGUGCCGCACAUGAGGAUCACCCAUGUUAUCAUUGUGC | 39 | 34 | 
14 | AAAUGAGCGCAUCCCUAACAUGAGGAUCACCCAUGUGCUACAGAGGAUAUCGUCACCAUAUCUCACGAGAAGGCUGGUAUAUUG | 9.25 | 11.4 | 
15 | UGAGAAGUAGGAUAUAAGUACACCUACAUGAGGAUCACCCAUGUACCUAACGUAGCCGAUUUAGAAGGACUGUCAA | 58.7 | 35.5 | 
16 | CUCGUACAUGAGGAUCACCCAUGUCAGGAUAUUACUGUCGAGUCCAAAACUAGAAAGGUAAGAAGGGACACAUU | 13.3 | 17.8 | 
17 | GAUUAAAAGAUAGGAUAUUUUGAAAUCGUCACAUGAGGAUCACCCAUGUAUGGCCUGGGCAAUCAAAAGAAGGAUCUUUCUGAU | 11.2 | 6.84 | 
18 | GGAAUCGGAUUAGAGGAUAUCGAUCUGUUAACAUGAGGAUCACCCAUGUGGACGCUUCAUUCGAACGAGAAGGCUAGAUGGACACC |  |  | apparent Kd (MS2 coat protein [2]; [9]): 23.8 nM; apparent Kd (MS2 coat protein [2]; [10]): 16.8 nM
19 | AAACUGAUCUUCAGGAGUCACUAUAUCUCCCGAGGACCGGUACGGCCGCCACUCGAACGUUUACAUGAGGAUCACCCAUGUGACU |  |  | apparent Kd (MS2 coat protein [2]; [5]): 14.8 nM; apparent Kd (MS2 coat protein [2]; [6]): 19.6 nM
20 | AUAGAACAUGAGGAUCACCCAUGUAGAAAAUCAGCAGGAUAUGUGAUCACUCCGUAAUUGACAGAAGGGCUAACAA |  |  | apparent Kd (MS2 coat protein [2]; [9]): 68.2 nM; apparent Kd (MS2 coat protein [2]; [10]): 28.8 nM
21 | GGAAAACCUCGAGGAUAUAGCACAUGAGGAUCACCCAUGUACCAUAAGUGUUGACAAAAGAGAGACUAGAAGGCGAAUCAAACC |  |  | apparent Kd (MS2 coat protein [2]; [9]): 13.1 nM; apparent Kd (MS2 coat protein [2]; [10]): 11.6 nM
22 | AAUAGAGAGCAGAAGGCCCUAGUUAUCGGCAUGGGAGGAUAUGCACCAGAUAAUAACAUGAGGAUCACCCAUGUUGAAUAAGAA |  |  | apparent Kd (MS2 coat protein [2]; [9]): 19.4 nM; apparent Kd (MS2 coat protein [2]; [10]): 6.46 nM

Source: the EternaBench riboswitch data
